Only some compounds are listed: those with a hit (about 2.3% of all), similar ones and a draw of the others.
STEP inh: STEP phosphatase inhibitors, primary screen, biochemical, fluorescence intensity, uHTS; Tyrosine-protein phosphatase non-receptor type 5 (Homo sapiens), P54829; recombinant STEP, OMFP fluorogenic substrate; inhibition, % at 20 µM; 0.25% of 360,000 active;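 active means inhibition at 20 µM, scaled per plate between control wells, above about 37%, limit read from the data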;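 further: 0% = DMSO with enzyme and substrate and 100% = substrate only without enzyme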
Target sequence (P54829 whole entry, looked up): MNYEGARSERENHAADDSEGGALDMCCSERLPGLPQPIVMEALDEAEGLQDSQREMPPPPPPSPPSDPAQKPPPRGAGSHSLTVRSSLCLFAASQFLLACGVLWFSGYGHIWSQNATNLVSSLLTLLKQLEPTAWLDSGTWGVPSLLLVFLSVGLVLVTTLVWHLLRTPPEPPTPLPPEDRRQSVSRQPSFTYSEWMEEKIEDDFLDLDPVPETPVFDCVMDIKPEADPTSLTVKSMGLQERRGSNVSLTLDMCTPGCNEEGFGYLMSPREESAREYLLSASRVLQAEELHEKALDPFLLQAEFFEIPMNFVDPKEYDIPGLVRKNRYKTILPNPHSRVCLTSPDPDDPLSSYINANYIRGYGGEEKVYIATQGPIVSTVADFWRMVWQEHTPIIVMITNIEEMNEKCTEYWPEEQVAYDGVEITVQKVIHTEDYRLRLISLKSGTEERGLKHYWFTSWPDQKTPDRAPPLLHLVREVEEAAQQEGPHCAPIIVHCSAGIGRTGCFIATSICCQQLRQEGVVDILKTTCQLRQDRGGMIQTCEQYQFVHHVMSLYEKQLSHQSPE
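System: STEP phosphatase, cell-free reaction; Buffer or medium: Bis-Tris pH 6.0 buffer with DTT, detergent; Incubation: 20 min at room temperature, dark; Measured by: fluorescence, 480/540 nm.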
SUMO1-SIM PPI: modulators of SUMO1 protein-protein interactions, primary screen, biochemical, uHTS; Small ubiquitin-related modifier 1 (Homo sapiens), P63165; SUMO1 binding to a labelled peptide, TR-FRET, 1 h; inhibition, % at 20 µM; 0.33% of 360,000 active; AID 602429, 2012; in the data active means inhibition above about 37%
Target sequence (P63165 whole entry, looked up): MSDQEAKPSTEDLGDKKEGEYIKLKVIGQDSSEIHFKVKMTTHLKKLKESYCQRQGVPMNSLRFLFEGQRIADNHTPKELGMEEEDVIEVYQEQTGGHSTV
DNMT1 inh: human DNMT1 methyltransferase inhibitors, primary screen, biochemical, molecular beacon, fluorescence, HinP1I cleavage, uHTS; DNA (cytosine-5)-methyltransferase 1 (Homo sapiens), P26358; AID 588458, 2011; inhibition (reported as % activation of signal), % at 10 µM; 0.83% of 360,000 active; in the data active means inhibition above about 50%
Rpn11 block: Rpn11 (PSMD14) deubiquitinase inhibitors, primary screen, biochemical, fluorescence polarization, uHTS. 0.59% of 360,000 active. AID 588493, 2011. inhibition, % at 20 µM. 26S proteasome non-ATPase regulatory subunit 14 (Homo sapiens), O00487. human 26S proteasome, Ub4-pepOG fluorescence polarization; 20S core pre-blocked with epoxomicin;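 active means inhibition at 20 µM, scaled to each plate's controls, above about 33%, limit read from the data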
Scp-1 inhibitor: Scp-1 phosphatase inhibitors, primary screen, biochemical, colorimetric, uHTS; Carboxy-terminal domain RNA polymerase II polypeptide A small phosphatase 1 (Homo …; Recombinant Scp1, phosphopeptide, malachite green phosphate absorbance; inhibition, % at 20 µM; 0.88% of 340,000 active; AID 493091, 2011;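 active means inhibition above about 50% at 20 µM, limit read from the data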;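 further: plate controls were DMSO wells with enzyme for no effect and wells lacking enzyme for full effect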
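assay system = SCP-1 phosphatase catalytic domain, residues 76-261 | buffer or medium = 50 mM Tris acetate pH 5.5, 0.005% Tween-20, 10 mM MgCl2 | incubation = enzyme reaction 45 min at room temperature, colour 5 min, stabilisation 30 min | signal = Phosphate-binding colour reagent, absorbance read at 630 nm | measure = % inhibition at 20 µM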
LMPTP inh: LMPTP phosphatase inhibitors, primary screen, biochemical, fluorescence intensity, uHTS; inhibition, % at 20 µM; AID 651560, 2012; 0.22% of 360,000 active; recombinant LMPTP-A, OMFP fluorogenic substrate; Low molecular weight phosphotyrosine protein phosphatase (Homo sapiens), P24666;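 active means compounds that cut the enzyme signal by at least half of the control window in the single-dose screen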;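 further: plate controls were DMSO wells with enzyme plus substrate for no effect and substrate without enzyme for full effect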
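Test system: LMPTP-A, protein tyrosine phosphatase of low molecular weight; Input: 0.625 nM enzyme; Incubation: 50 min dark incubation at room temperature; Signal: endpoint fluorescence intensity from OMFP dephosphorylation; Read-out basis: % inhibition versus control wells.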
Scp-1 conf: Scp-1 phosphatase inhibitors, retest, confirmation, biochemical, colorimetric, single concentration; recombinant SCP-1 catalytic domain, phosphate release, malachite green absorbance; AID 540281, 2011; shares compounds with Scp-1 inhibitor; inhibition, % at 20 µM; 61% of 2,500 active;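 further: plate controls were DMSO with enzyme for no effect and buffer wells lacking enzyme for full effect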
Scp-1 MG ctr: colorimetric readout interference by compounds, confirmation, artefact control for Scp-1 inhibitor project, biochemical, single concentration; shares compounds with Scp-1 inhibitor; Colorimetric interference counterscreen, malachite green absorbance 630 nm; apparent inhibition (interference), % at 20 µM; 2,500 tested, under 10 active; AID 540313, 2011;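 further: compounds added after enzyme reaction finished so only phosphate colour detection is probed; plate controls were DMSO wells with completed Scp-1 reaction for no effect and substrate wells lacking enzyme for full effect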
Scp-1 Tm shift: Scp-1 binding by thermal shift, confirmation, orthogonal assay for Scp-1 inhibitor project, biophysical, differential scanning fluorimetry | shares compounds with Scp-1 inhibitor | Recombinant SCP1, Sypro Orange thermal shift Tm | thermal shift relative to vanadate control, % at 40 µM | 25% of 1,500 active;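 active means substances whose mean melting-temperature shift, as a percentage of the reference inhibitor's shift, reaches about 5.3%, limit read from the data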;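 further: 0% = Tm of DMSO wells and 100% = Tm with sodium orthovanadate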
Starred values were filed as active, the others as inactive; · = not tested or not shown; ! = a repeat was not active.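 How the source made its calls, unless noted: active means inhibition of at least 30% at 20 µM; inactive means the rest.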

SMILES	STEP inh	SUMO1-SIM PPI	DNMT1 inh	Rpn11 block	Scp-1 inhibitor	LMPTP inh	Scp-1 conf	Scp-1 MG ctr	Scp-1 Tm shift
Cn1c(N)c(C(=O)COC(=O)COc2ccc(Cl)cc2Cl)c(=O)n(C)c1=O	2	1	0	1	-18	-1	·	·	·
O=C(Nc1ccc(-c2ccccc2)cc1)c1ccco1	1	1	7	-3	59*	0	-16	-18	·
CN(/N=C/c1cccnc1)c1cnn(-c2ccc(F)c(Cl)c2)c(=O)c1Cl	1	-4	-1	4	75*	0	39*	-8	-20
O=c1[nH][nH]c(=O)c2cc([N+](=O)[O-])ccc12	-4	-30	-2	2	50*!	0	-12	-12	·
C=CCNc1nc(NCc2ccc(N(C)C)cc2)c2sc(-c3ccccc3)cc2n1	21	-4	-33	-6	·	5	·	·	·
Cc1cccc(NC(=O)CSCC(=O)Nc2cc(C(F)(F)F)ccc2N2CCOCC2)c1	-1	-4	-2	2	·	2	·	·	·
CCC1(c2ccc(F)cc2)NC(=O)N(CC(=O)NCC(=O)Nc2cccc(C)c2C)C1=O (configuration not stated)	0	2	2	1	-3	0	-15	-11	·
O=C(CN1C(=O)C2CCCCC2C1=O)Nc1ccccc1N1CCCC1 (configuration not stated)	1	-1	0	-4	62*	1	-15	-12	·
O=C(O)c1ccc(CSc2n[nH]c(-c3ccco3)n2)cc1	13	23	9	0	52*	-1	32*	-15	-2
Cc1nnc(SCC(=O)Nc2nsc(-c3ccc(Cl)cc3)n2)s1	13	-9	45	13	70*	3	43*	-15	-9
Cc1ccn2cc(CCNC(=O)C3CC=CCC3C(=O)O)nc2c1 (configuration not stated)	-2	-4	-1	-6	55*	-5	-6	-5	·
COc1ccc(NC(=O)/C(C#N)=C/c2ccc(OCCN3CCOCC3)c(OC)c2)c(OC)c1	1	3	-3	-1	-4	3	·	·	·
CCOc1ccc(CNC(=O)Cn2nc(C)c3c(C)n(-c4ccc(C)cc4)nc3c2=O)cc1	16	5	19	4	85*	12	62*	-13	-21
O=C(c1cc2ncc(Br)cn2n1)N1CCN(C(=O)c2ccco2)CC1	1	6	30	-1	56*	-1	43*	-11	-10
CC(=O)Nc1nnc(SCC(=O)Nc2ccc(N3CCOCC3)c(Cl)c2)s1	1	-1	-3	8	63*	1	-3	-8	·
Cc1ccc(CCNC(=O)CS(=O)Cc2nc(-c3cccs3)oc2C)cc1 (configuration not stated)	4	-1	-7	12	3	0	·	·	·
Cc1ccccc1NC(=O)c1ccc2c(O)c(S(=O)(=O)c3ccccc3)c(=O)[nH]c2c1	1	26	0	-5	3	-1	·	·	·
O=C(NCCN1CCCC1)C1CCC(=O)N(CCCN2CCOCC2)C1 (configuration not stated)	-4	-17	1	2	1	-8	·	·	·
CCc1ccc2oc(C(=O)NCC(c3ccc(OC)cc3)N3CCCCC3)c(C)c2c1 (configuration not stated)	-2	-7	0	11	0	2	·	·	·
COc1cc([N+](=O)[O-])cc(/C=N/NC(=O)c2ccc(C)nc2)c1O	4	-26	4	-3	7	3	·	·	·
Cc1csc(NC(=O)CSc2nsc(SCC(=O)Nc3nc(C)cs3)c2C#N)n1	2	4	-6	10	-4	1	·	·	·
CC(C)C(=O)N1CCN(c2ccc([N+](=O)[O-])c(NC(C)c3ccccc3)c2)CC1 (configuration not stated)	2	-20	-7	3	-9	2	·	·	·
O=C(CSc1nc2ccccc2c(=O)[nH]1)c1cccs1	-1	-3	-1	2	-13	-3	·	·	·
O=C(c1cc2nc(-c3ccc(F)cc3)cc(C(F)(F)F)n2n1)N1CCOCC1	-2	-3	-1	4	53*	-3	-14	-9	·
N#C/C(=C\c1cccc(OCC(=O)O)c1)c1nc2ccccc2[nH]1	-1	-1	0	-3	-8	1	·	·	·
SMILES	STEP inh	SUMO1-SIM PPI	DNMT1 inh	Rpn11 block	Scp-1 inhibitor	LMPTP inh	Scp-1 conf	Scp-1 MG ctr	Scp-1 Tm shift
CCOC(=O)c1c(CN2CCNCC2)nc2ccc(Cl)cc2c1-c1ccccc1	-4	-21	-6	9	-8	-1	·	·	·
C[N+]1(CC(=O)OCCCc2ccccc2)CCCC1	0	-3	-1	1	62*	-2	82*	-19	-26
Cn1c(=O)c2nc(-c3ccc(Cl)cc3Cl)oc2c2ccccc21	16	10	34	31	73*	89*	19	-23	·
CN(C(=O)CSc1cc(C(=O)c2nccn2C)c2ccccc2n1)c1ccccc1	0	-8	7	5	-1	1	·	·	·
Cc1ccc(OCC(=O)N/N=C/C=C/c2ccco2)cc1	-1	0	26	3	73*	3	59*	-10	7.5*
CC[n+]1cccc(-c2nc3ccccc3s2)c1	-3	-21	2	-2	4	-1	·	·	·
C=CCn1c(COc2cc(C)ccc2C(C)C)nnc1SCC(=O)c1c(N)n(C)c(=O)n(C)c1=O	-2	2	15	-4	52*	1	11	-1	·
S=c1[nH]nc(-c2ccco2)n1-c1ccccc1Cl	-2	1	0	10	-14	-3	·	·	·

Screens (PubChem)
